Laboratory results published in ChEMBL document CHEMBL2417509, “Synthesis and biological evaluation of prodigiosene conjugates of porphyrin, estrone and 4-hydroxytamoxifen” (2013).
The source made the active and inactive calls. The rule behind the calls is not given here.

System: MCF7
Assay: Cytotoxicity against human ER positive MCF7 cells assessed as cell viability at 1 uM after 72 hrs by MTT assay
Type: functional, cell-based
Method in brief: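 Lines kept in DMEM with 10% fetal bovine serum and 1% penicillin/streptomycin at 37 °C, 5% CO2. Compound applied at 1 µM for 72 h, then standard MTT reduction read-out. Viability given as mean percentage of formazan formed by treated cells relative to mock-treated cells (0.1% DMSO). Run in quadruplicate, standard error, Student's t-test.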

## COc1cc(-c2ccc[nH]2)[nH]c1/C=C1\N=C(C)C(C(=O)CCCCC(=O)Oc2ccc3c(c2)CC[C@@H]2[C@@H]3CC[C@]3(C)C(=O)CC[C@@H]23)=C1C
  Activity: inactive

## COc1cc(-c2ccc[nH]2)[nH]c1/C=C1\N=C(C)C(C(=O)CCCCCCCCC(=O)Oc2ccc3c(c2)CC[C@@H]2[C@@H]3CC[C@]3(C)C(=O)CC[C@@H]23)=C1C
  Activity: inactive
